The text below walks through data of ChEMBL document CHEMBL1144256, “Potent Kv1.3 inhibitors from correolide-modification of the C18 position” (Bioorg Med Chem Lett, 2005).

Molecules are shown by their SMILES.

The target in assay [1] is T1, Potassium voltage-gated channel subfamily A member 3 (Homo sapiens, UniProt P22001). The experiment in a line: Inhibitory activity against voltage-gated potassium channel subunit Kv1.3. Type of assay: functional.
Assay [2] concerns the target T1, Potassium voltage-gated channel subfamily A member 3. The experiment in a line: Inhibition of voltage-gated potassium channel subunit Kv1.3 in chinese hamster ovary cells. Type of assay: functional, cell-based. The procedure, abridged: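 Depolarization-induced ⁸⁶Rb⁺ efflux measured in CHO cells stably transfected with human Kv1.3 channel (Rb_Kv functional assay), with short compound incubation; IC50 reported.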

Assay [3] shares this target. The assay can be described thus: Relative T cell IC50 compared to IC50 for correolide assay. Type of assay: functional, cell-based. An outline of the steps: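 Ratio of correolide IC50 to compound IC50 in the anti-CD3-stimulated human peripheral blood T cell proliferation assay; a larger value means greater potency.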
The target is the same in assay [4]. The experiment in a line: Inhibitory activity against voltage-gated potassium channel subunit Kv1.3 of human T cells. Format: functional, cell-based, T-cell.

T1 sequence (P22001 whole entry): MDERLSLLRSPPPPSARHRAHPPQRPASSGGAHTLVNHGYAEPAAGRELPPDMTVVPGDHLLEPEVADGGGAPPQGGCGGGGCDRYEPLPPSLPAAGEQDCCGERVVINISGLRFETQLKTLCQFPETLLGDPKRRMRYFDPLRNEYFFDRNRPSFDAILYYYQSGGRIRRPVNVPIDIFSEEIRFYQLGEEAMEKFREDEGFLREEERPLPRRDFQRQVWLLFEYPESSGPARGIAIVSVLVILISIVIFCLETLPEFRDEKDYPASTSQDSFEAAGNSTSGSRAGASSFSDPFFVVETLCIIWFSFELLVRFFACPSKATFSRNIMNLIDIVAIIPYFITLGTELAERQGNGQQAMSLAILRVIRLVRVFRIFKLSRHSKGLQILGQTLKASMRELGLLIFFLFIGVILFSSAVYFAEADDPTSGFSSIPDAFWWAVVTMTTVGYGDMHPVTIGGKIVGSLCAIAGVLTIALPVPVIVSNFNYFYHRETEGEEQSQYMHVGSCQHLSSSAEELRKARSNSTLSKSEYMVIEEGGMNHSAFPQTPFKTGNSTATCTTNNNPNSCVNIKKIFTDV

The compound `CC(=O)O[C@H]1C2[C@@](C)(CCC3C(=O)C(C)=C[C@@H](OC(C)=O)[C@@]32C)C2C=CCOC[C@]2([C@@H](C)OC(C)=O)[C@H]1OC(C)=O` (stereo partly specified) displayed a 50% inhibitory concentration (IC50) in assay [1] of 5600 nM.
`C=C1C[C@@]2(O)C3CC[C@]4(C)C([C@H](OC(C)=O)[C@H](OC(C)=O)[C@@]5([C@@H](C)OC(C)=O)COCC=CC45)[C@@]3(C)[C@H](OC(C)=O)[C@H](OC(C)=O)[C@@]2(C)C2(C(=O)OC)O[C@H]12` (stereo partly specified) came in with an IC50 in assay [1] of 10 nM.
Turning to `CC(=O)O[C@H]1C2[C@@](C)(CCC3C(O)(C[C@H](C)c4ccccc4)C(C)=C[C@@H](OC(C)=O)[C@@]32C)C2C=CCOC[C@]2([C@@H](C)OC(C)=O)[C@H]1OC(C)=O` (stereo partly specified), the IC50 in assay [2] was 120 nM; in assay [4], 613 nM. In assay [3], the Ratio was 0.3.
With `CC(=O)O[C@H]1C2[C@@](C)(CCC3C(O)(CC(C)(C)c4ccccc4)C(C)=C[C@@H](OC(C)=O)[C@@]32C)C2C=CCOC[C@]2([C@@H](C)OC(C)=O)[C@H]1OC(C)=O` (stereo partly specified), the IC50 is 19 nM in assay [2] and 184 nM in assay [4]. Besides, the Ratio in assay [3] was 1.
Turning to `COC(=O)C12O[C@@H]1C(=O)CC1(O)C3CC[C@]4(C)C([C@H](OC(C)=O)[C@H](OC(C)=O)[C@@]5([C@@H](C)OC(C)=O)COCC=CC45)[C@@]3(C)[C@H](OC(C)=O)[C@H](OC(C)=O)[C@]12C` (stereo partly specified), inhibition in assay [1] was half-maximal at 35 nM (IC50). This counts as double-digit nanomolar.
Regarding `C=C(CC1(O)C(C)=C[C@@H](OC(C)=O)[C@@]2(C)C1CC[C@]1(C)C2[C@H](OC(C)=O)[C@H](OC(C)=O)[C@@]2([C@@H](C)OC(C)=O)COCC=CC12)c1ccccc1OC` (stereo partly specified), the IC50 was 11 nM in assay [2] and 51.1 nM in assay [4]. In addition, the Ratio in assay [3] was 3.6.
For `CCc1ccccc1[C@H](C)CC1(O)C(C)=C[C@@H](OC(C)=O)[C@@]2(C)C1CC[C@]1(C)C2[C@H](OC(C)=O)[C@H](OC(C)=O)[C@@]2([C@@H](C)OC(C)=O)COCC=CC12` (stereo partly specified), the results for the IC50 in assay [2] and in assay [4] were 28 nM and 36.8 nM, respectively. Besides, in assay [3], the Ratio was 5.
In the case of `CCOc1ccccc1CCC1(O)C(C)=C[C@@H](OC(C)=O)[C@@]2(C)C1CC[C@]1(C)C2[C@H](OC(C)=O)[C@H](OC(C)=O)[C@@]2([C@@H](C)OC(C)=O)COCC=CC12` (stereo partly specified), the 50% inhibitory concentration (IC50) in assay [2] was 34 nM; in assay [4], 80 nM. For the same compound, the Ratio in assay [3] amounted to 2.3.
On to `CC[C@H](CC1(O)C(C)=C[C@@H](OC(C)=O)[C@@]2(C)C1CC[C@]1(C)C2[C@H](OC(C)=O)[C@H](OC(C)=O)[C@@]2([C@@H](C)OC(C)=O)COCC=CC12)c1ccccc1OC` (stereo partly specified), for which the half-maximal inhibitory concentration (IC50) in assay [2] was determined as 28 nM; in assay [4], 29.2 nM. Moreover, in assay [3], the Ratio was 6.3.
Take `CC(=O)O[C@H]1C2[C@@](C)(CCC3C(O)(CCc4ccccc4O)C(C)=C[C@@H](OC(C)=O)[C@@]32C)C2C=CCOC[C@]2([C@@H](C)OC(C)=O)[C@H]1OC(C)=O` (stereo partly specified): the IC50 in assay [2] is 26 nM; in assay [4] it was 428 nM. For the same compound, the Ratio in assay [3] amounted to 0.43.
Take `C=C(C[C@]1(O)C(C)=C[C@@H](OC(C)=O)[C@]2(C)C3[C@H](OC(C)=O)[C@H](OC(C)=O)[C@@]4([C@@H](C)OC(C)=O)COCC=CC4[C@]3(C)CCC21)c1ccccc1` (stereo partly specified): the IC50 came to 19 nM in assay [2] and 131 nM in assay [4]. Moreover, the Ratio in assay [3] came out at 1.4.
For the compound `CC(=O)O[C@H]1C2[C@@](C)(CCC3C(O)(CCc4ccccc4C(F)(F)F)C(C)=C[C@@H](OC(C)=O)[C@@]32C)C2C=CCOC[C@]2([C@@H](C)OC(C)=O)[C@H]1OC(C)=O` (stereo partly specified), the IC50 in assay [2] amounted to 87 nM; in assay [4] it was 1840 nM. Further, in assay [3], the Ratio was 0.1.
The like results for `C=C(CC1(O)C(C)=C[C@@H](OC(C)=O)[C@@]2(C)C1CC[C@]1(C)C2[C@H](OC(C)=O)[C@H](OC(C)=O)[C@@]2([C@@H](C)OC(C)=O)COCC=CC12)c1ccccc1SC` (stereo partly specified) were, in that order, 14 nM, 14.7 nM and 12.5.
Consider `C=C(CC1(O)C(C)=C[C@@H](OC(C)=O)[C@@]2(C)C1CC[C@]1(C)C2[C@H](OC(C)=O)[C@H](OC(C)=O)[C@@]2([C@@H](C)OC(C)=O)COCC=CC12)c1ccccc1CC` (stereo partly specified), for which the IC50 in assay [2] was determined as 44 nM; in assay [4], 25.5 nM. The Ratio in assay [3] is 7.2.
